Compound activity deposited in PubChem BioAssay by several laboratories.
Most compounds without a hit are left out; they make up all but 2.1% or so of the library.
UCH37 DUB inh: human UCH37 deubiquitinating enzyme inhibition. purified proteasome/UCH37, Ub-AMC cleavage fluorescence. AID 588478. Q9Y5K5. 330,000 compounds, 0.33% hits. inhibition, % (test concentration not listed);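 active = mean inhibition over replicate wells above about 20%, limit read from the data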;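 also: 0% = compound-free wells with enzyme and 100% = wells lacking proteasome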
Target sequence (Q9Y5K5 whole entry, looked up): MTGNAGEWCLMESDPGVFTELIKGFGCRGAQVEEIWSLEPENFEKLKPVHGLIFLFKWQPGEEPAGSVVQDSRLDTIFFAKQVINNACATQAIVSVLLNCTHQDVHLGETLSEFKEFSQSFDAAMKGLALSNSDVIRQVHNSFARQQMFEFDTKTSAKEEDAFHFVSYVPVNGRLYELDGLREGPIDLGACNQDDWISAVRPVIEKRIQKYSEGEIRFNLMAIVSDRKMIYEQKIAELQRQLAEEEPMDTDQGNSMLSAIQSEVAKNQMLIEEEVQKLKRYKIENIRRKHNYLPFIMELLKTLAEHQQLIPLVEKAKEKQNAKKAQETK
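System: Proteasome-associated human UCH37 deubiquitinase; Input: 0.15 nM proteasome in added enzyme buffer; Also added: Ub-AMC substrate from 1 µM stock; Incubation: 30 min compound-proteasome preincubation then 25 min substrate reaction, room temperature; Detection: fluorescence, ex 355 nm, em 460 nm; Read-out: % inhibition of Ub-AMC cleavage fluorescence; Benchmarks: no-proteasome and no-compound wells.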
PfG6PD inh: PfG6PD (Plasmodium falciparum) enzyme inhibition | 350,000 compounds, 0.78% hits | AID 504690 | PfGluPho enzyme, NADPH resazurin-diaphorase fluorescence | inhibition, % at 20 µM;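 active = inhibition reaching at least a set limit at 20 µM in the primary screen, cut at about 59% in these data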;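 also: 0% = DMSO wells with substrate and 100% = DMSO wells lacking glucose-6-phosphate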
HKDC1 inhibitor: inhibitors of human hexokinase HKDC1. 340,000 compounds, 0.16% hits. inhibition, % at 20 µM. Q2TB90. AID 493160. recombinant HKDC1, G6PDH/diaphorase resazurin coupled fluorescence;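 active = inhibition above about 35% when tested at 20 µM, limit read from the data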;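 also: plate controls were DMSO wells with enzyme for no effect and DMSO wells lacking enzyme for full effect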
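Assay system: in-house recombinant HK5 (HKDC1) enzyme. Input: HKDC1 at 5 µg/mL. Medium: Tris pH 8.0 buffer with MgCl2, Tween-20, BSA, BME. Dosing: single 20 µM dose. Schedule: 90 min reaction incubation at room temperature, dark. Signal: resazurin-to-resorufin fluorescence via G6PDH and diaphorase coupling, 525/613 nm. Controls: DMSO-enzyme wells negative, buffer-substituted wells positive.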
Cardio protect: myocardial damage modulation in H9c2 cells. H9c2 cardiomyocytes, H2O2 injury protection, ATPLite, 2 h. protection from H2O2 cell death, % at 20 µM. 360,000 compounds, 0.63% hits;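 active = compounds giving at least 50% protection of heart cells from peroxide-induced death in the single-dose screen, raw or plate-pattern-corrected value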;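 also: 0% = DMSO wells with peroxide and 100% = DMSO wells without peroxide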
aDG glyco up: alpha-DG glycosylation activation | 360,000 compounds, 0.22% hits | activation, % at 10 µM | Pro5-aDG cells, alpha-DG glycosylation AlphaScreen (IIH6); 0% Pro5, 100% B10-LARGE cell signal;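 active = activation of at least 8% versus controls, or a plate z-score of at least 8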;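 also: Pro5 are CHO cells carrying HIG-tagged alpha-DG that lacks glycosylation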
Beta2AR agonist: activates human beta-2 adrenergic receptor causing internalization. AID 504454. P07550. Am2.2-beta2AR cells, FAP receptor internalization, flow cytometry. 340,000 compounds, 0.43% hits. response, % (test concentration not listed);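 active = response above a set limit, near 3 SD of response in nonfluorescent compounds, cut at about 42% in these data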
PfG6PD confirm: confirmation of Plasmodium falciparum G6PD inhibitors; shares compounds with PfG6PD inh; recombinant PfGluPho, NADPH-diaphorase-resazurin fluorescence; inhibition, % at 20 µM; 2,400 compounds, 34% hits; AID 504753;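 active = inhibition of at least 50% at 20 µM in any single replicate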;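 also: 0% = DMSO with substrate and 100% = DMSO lacking glucose-6-phosphate substrate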
Starred values were filed as active, the others as inactive.

For O=C(O)CCCNc1cc(N2CCN(C(=O)c3ccco3)CC2)c2noc3c2c1C(=O)c1ccccc1-3 the results were PfG6PD inh 35, HKDC1 inhibitor 22, Cardio protect -6, aDG glyco up 0 and Beta2AR agonist 9.
For Cc1ccc(-c2noc(C3CCCN(S(=O)(=O)c4ccc5ccccc5c4)C3)n2)o1 (stereo not drawn) the results were UCH37 DUB inh -2, PfG6PD inh 19, HKDC1 inhibitor -1, Cardio protect -9, aDG glyco up 0 and Beta2AR agonist 3.
Screening COc1cc(C2Nc3ccc4ncccc4c3C3=C2C(=O)CCC3)cc(OC)c1O (stereo not drawn) returned UCH37 DUB inh 8, PfG6PD inh 69*, HKDC1 inhibitor 15, Cardio protect 1, aDG glyco up 0, Beta2AR agonist -9 and PfG6PD confirm 29.
`O=C(NCCc1ccccc1)c1ccnc(C=NO)c1` gave UCH37 DUB inh 5.
`COC(=O)CCCC1=CC2=CC(=O)C(C)(OC(=O)c3cccs3)C(=O)C2=CN1CCc1ccccn1` (stereo not drawn) gave UCH37 DUB inh 8, PfG6PD inh 70*, HKDC1 inhibitor 21, Cardio protect -4, aDG glyco up 0, Beta2AR agonist 2 and PfG6PD confirm 23.
`Cc1ccc(NC(=O)c2cc(NC(=O)c3ccco3)ccc2N2CCOCC2)cc1` gave UCH37 DUB inh -39, PfG6PD inh 3, HKDC1 inhibitor 1, Cardio protect 23, aDG glyco up 0 and Beta2AR agonist -6.
`CCCOc1ccc(C=NNC(=O)C(C)Sc2ccccn2)cc1OCC` (stereo not drawn) gave UCH37 DUB inh 2.
For COC(=O)c1ccc(Cl)c(NC(=O)CN(c2ccccc2)S(=O)(=O)c2ccc(OC)cc2)c1 the results were UCH37 DUB inh 3, PfG6PD inh 76*, HKDC1 inhibitor -3, Cardio protect -2, aDG glyco up 0, Beta2AR agonist 3 and PfG6PD confirm -18.
Fc1ccc(C2C3=C(Nc4ncnn42)c2ccccc2OC3c2ccncc2)cc1 (stereo not drawn) was read as UCH37 DUB inh -68, PfG6PD inh 61*, HKDC1 inhibitor 5, Cardio protect 7, aDG glyco up 0, Beta2AR agonist 9 and PfG6PD confirm 21.
Screening CCOc1ccc(-c2c(C(=O)NN=Cc3cccnc3)nnn2-c2nonc2N)cc1 returned UCH37 DUB inh 4.
`O=C(Nc1nc2ccccc2n1Cc1ccccc1)c1ccco1` gave UCH37 DUB inh 0, PfG6PD inh 80*, HKDC1 inhibitor -2, Cardio protect 58*, aDG glyco up 1, Beta2AR agonist -9 and PfG6PD confirm 45.
Screening Cc1ccc(S(=O)(=O)N2CCOCC2)cc1NC(=O)CN1CCN(c2ccc(O)cc2)CC1 returned UCH37 DUB inh 2, PfG6PD inh 65*, HKDC1 inhibitor -11, Cardio protect 6, aDG glyco up 0, Beta2AR agonist -6 and PfG6PD confirm 23.
Screening CCc1ccc(C=NNC(=O)c2nnn(-c3nonc3N)c2CN2CCOCC2)cc1 returned UCH37 DUB inh 4.
Cc1ccc(N)cc1O was read as UCH37 DUB inh -1, PfG6PD inh 65*, HKDC1 inhibitor 18, Cardio protect -8, aDG glyco up 0, Beta2AR agonist 0 and PfG6PD confirm 37.
For O=C(Nc1ccc2c(c1)OCCO2)c1cc2ccccc2o1 the results were UCH37 DUB inh 2, PfG6PD inh 72*, HKDC1 inhibitor -9, Cardio protect -26, aDG glyco up 2, Beta2AR agonist 0 and PfG6PD confirm 28.
`COc1ccc(C=NNc2nncc3ccccc23)c(OC)c1` gave UCH37 DUB inh 5.
`ONC(=Nc1ccccc1Cl)c1ccccc1Cl` gave PfG6PD inh 68*, HKDC1 inhibitor 1, Cardio protect -3, aDG glyco up 0, Beta2AR agonist 6 and PfG6PD confirm 41.
